# Active and inactive are the calls of the source. The calls are words filed in the database; no cut-off is given here.
# Columns and labels:
# [1] = target: T1, Prostaglandin G/H synthase 1 (Ovis aries, UniProt P05979); experiment: Inhibition of ram seminal vesicle COX1 assessed as PGE2 production by enzyme immunoassay
# T1 sequence (P05979 whole entry): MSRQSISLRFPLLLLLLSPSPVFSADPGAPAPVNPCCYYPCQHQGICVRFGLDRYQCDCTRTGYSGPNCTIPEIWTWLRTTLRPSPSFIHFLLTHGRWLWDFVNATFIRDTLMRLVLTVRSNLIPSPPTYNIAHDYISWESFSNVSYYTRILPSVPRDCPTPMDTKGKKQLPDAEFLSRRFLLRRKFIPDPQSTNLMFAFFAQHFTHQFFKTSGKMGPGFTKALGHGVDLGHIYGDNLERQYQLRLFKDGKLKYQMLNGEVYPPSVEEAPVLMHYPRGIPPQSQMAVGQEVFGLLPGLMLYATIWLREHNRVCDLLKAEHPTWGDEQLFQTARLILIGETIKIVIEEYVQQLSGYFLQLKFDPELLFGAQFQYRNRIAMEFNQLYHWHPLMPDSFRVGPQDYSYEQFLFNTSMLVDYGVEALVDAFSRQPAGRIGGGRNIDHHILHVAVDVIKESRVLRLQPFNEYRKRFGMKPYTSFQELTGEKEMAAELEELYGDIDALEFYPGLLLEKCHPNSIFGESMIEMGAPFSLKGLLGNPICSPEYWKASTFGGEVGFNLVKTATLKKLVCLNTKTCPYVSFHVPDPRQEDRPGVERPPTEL
# How it was run: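 Purified PGHS-1 from ram seminal vesicles; PGE2 product measured by competitive EIA; samples in ethanol. IC50 from at least three concentrations, duplicates, at least three independent experiments, by nonlinear regression.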
# [2] = target: T2, Inhibitor of nuclear factor kappa-B kinase subunit beta (Homo sapiens) (UniProt O14920); experiment: Inhibition of human IKK2 assessed as reduction in substrate phosphorylation at 10 uM by ELISA
# T2 sequence (whole entry): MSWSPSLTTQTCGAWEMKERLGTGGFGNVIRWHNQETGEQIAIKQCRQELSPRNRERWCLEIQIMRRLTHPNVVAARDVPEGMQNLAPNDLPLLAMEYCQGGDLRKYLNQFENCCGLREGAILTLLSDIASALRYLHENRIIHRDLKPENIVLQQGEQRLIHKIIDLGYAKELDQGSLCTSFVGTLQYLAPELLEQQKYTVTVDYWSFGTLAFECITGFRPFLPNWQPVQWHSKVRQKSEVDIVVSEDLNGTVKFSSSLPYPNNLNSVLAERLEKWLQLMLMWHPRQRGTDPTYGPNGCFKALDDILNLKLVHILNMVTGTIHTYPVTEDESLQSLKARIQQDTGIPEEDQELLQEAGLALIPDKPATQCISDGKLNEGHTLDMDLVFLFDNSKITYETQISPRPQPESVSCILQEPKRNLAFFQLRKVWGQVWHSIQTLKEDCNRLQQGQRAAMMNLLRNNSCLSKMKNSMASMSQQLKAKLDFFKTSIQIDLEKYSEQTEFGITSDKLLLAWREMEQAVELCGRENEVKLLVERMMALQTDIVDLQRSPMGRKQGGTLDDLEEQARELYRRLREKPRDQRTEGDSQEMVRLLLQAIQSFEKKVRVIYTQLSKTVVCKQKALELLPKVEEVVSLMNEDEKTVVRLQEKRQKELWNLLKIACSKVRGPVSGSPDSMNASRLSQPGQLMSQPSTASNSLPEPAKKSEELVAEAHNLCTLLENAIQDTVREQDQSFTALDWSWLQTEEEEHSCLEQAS
# [3] = target: T3, Prostaglandin G/H synthase 2 (Ovis aries, UniProt P79208); experiment: Inhibition of sheep placental COX2 assessed as PGE2 production by enzyme immunoassay
# T3 sequence (P79208 whole entry): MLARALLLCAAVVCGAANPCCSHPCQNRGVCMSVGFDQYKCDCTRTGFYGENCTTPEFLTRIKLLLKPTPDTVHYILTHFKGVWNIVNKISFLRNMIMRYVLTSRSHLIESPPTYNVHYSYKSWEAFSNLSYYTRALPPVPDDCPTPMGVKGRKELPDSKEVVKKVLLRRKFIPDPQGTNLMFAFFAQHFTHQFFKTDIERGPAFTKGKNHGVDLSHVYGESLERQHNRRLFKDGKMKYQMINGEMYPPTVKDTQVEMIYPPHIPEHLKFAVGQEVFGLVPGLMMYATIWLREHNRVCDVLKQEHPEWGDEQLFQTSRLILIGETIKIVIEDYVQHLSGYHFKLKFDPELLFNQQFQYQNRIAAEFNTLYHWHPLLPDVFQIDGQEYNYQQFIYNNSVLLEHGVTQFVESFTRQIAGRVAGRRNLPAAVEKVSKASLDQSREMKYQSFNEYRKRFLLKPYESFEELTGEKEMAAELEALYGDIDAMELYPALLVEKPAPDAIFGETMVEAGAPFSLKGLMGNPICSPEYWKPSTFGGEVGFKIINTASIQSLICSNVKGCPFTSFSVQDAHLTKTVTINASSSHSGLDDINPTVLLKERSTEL
# Mus musculus [4] = experiment: Antiinflammatory activity in CD1 mouse ear dermatitis model assessed as inhibition of Croton oil-induced ear edema administered topically per cm'2 of ear measured after induction of dermatitis relative to untreated control; format: functional
# [5] = target: T4, Peroxisome proliferator-activated receptor alpha (Homo sapiens) (UniProt Q07869); experiment: Activation of PPARalpha transfected in HEK293 cells at 10 uM after 18 hrs by firefly luciferase reporter gene-based luminescence assay; format: cell-based
# T4 sequence (whole entry): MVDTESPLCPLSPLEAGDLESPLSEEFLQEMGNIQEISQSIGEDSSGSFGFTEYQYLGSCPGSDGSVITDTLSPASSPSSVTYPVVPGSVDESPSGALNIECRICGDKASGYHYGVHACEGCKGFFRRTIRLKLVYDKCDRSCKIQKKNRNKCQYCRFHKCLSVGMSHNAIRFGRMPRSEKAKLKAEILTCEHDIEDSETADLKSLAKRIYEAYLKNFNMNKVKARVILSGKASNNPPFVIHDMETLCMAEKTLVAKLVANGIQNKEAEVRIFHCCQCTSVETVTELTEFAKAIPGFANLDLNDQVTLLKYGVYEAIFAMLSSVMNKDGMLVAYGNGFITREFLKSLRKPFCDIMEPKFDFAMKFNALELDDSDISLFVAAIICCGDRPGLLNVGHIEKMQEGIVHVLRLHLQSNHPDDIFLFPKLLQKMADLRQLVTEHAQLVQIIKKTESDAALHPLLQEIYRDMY
# [6] = test system: Radical scavenging activity; experiment: Antioxidant activity assessed as DPPH free radical scavenging activity after 30 mins by spectrophotometry; format: functional
# Mus musculus [7] = experiment: Antiinflammatory effect in CD1 mouse ear dermatitis model assessed as reduction in vascular changes at 0.4 umol administered topically per cm'2 of ear measured after 6 hrs post dermatitis induction relative to control; format: functional, organism-based
# How it was run: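 Male CD-1 mice (28–32 g) anesthetized with ketamine 145 mg/kg ip; right ear (about 1 cm2) given 80 μg croton oil in 15 μL acetone with test substance co-applied in acetone; controls irritant only; left ear untreated. Ears fixed in 10% formalin, paraffin-embedded, 10 μm sections stained hematoxylin-eosin or Giemsa, examined by light microscopy at set times after induction.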
Structure (SMILES),IC50 [1] [µM],inhibition [2],IC50 [3] [µM],ID50 (Mus musculus [4]) [umol/cm2],Activity [5],IC50 [6],IC50 ([6]; read-out: IC50) [µM],inhibition (Mus musculus [7])
C[C@@H]1[C@H](C)[C@@H](c2ccc(O)cc2)O[C@@H]1c1ccc(O)cc1,> 50,inactive,> 50,0.46,inactive,–,–,–
C/C=C/c1ccc2oc(-c3ccc(O)cc3O)cc2c1,3.8,inactive,7.1,0.6,inactive,Dose-dependent effect,22.1,–
C/C=C/c1ccc2oc(-c3ccc(O)cc3)cc2c1,18.3,inactive,2,0.44,inactive,–,–,–
COc1ccc(-c2cc3cc(CCCO)ccc3o2)c(O)c1,> 50,inactive,> 50,0.36,inactive,Dose-dependent effect,42.3,Active
C/C=C/c1ccc2c(c1)[C@@H](C)[C@H](c1ccc(O)cc1)O2,> 50,inactive,> 50,–,inactive,–,–,Active
C[C@@H]1[C@H](C)[C@@H](c2ccc(O)cc2)O[C@H]1c1ccc(O)cc1,> 50,inactive,> 50,0.36,inactive,–,–,–
COc1cc(O)ccc1-c1cc2cc(CCCO)ccc2o1,> 50,inactive,> 50,0.45,inactive,Dose-dependent effect,37.7,–
C/C=C/c1ccc2oc(-c3ccc(O)cc3OC)cc2c1 [RATANIAPHENOL III],2.7,inactive,7.6,0.48,inactive,Dose-dependent effect,36.3,–
C/C=C/c1ccc2oc(-c3ccc(OC)cc3O)cc2c1 [RATANIAPHENOL I],> 50,inactive,> 50,0.57,inactive,Dose-dependent effect,24.2,–
C/C=C/c1ccc2c(c1)[C@H](CO)[C@@H](c1ccc(O)cc1)O2,> 50,inactive,> 50,0.42,inactive,–,–,–
C/C=C/c1ccc2oc(-c3ccc(O)cc3)c(C)c2c1 [RATANIAPHENOL II],3,inactive,1.7,0.4,inactive,–,–,–
